Measurements reported in ChEMBL document CHEMBL1153775, “Synthesis, structure elucidation and antitumour activity of N-substituted amides of 3-(3-ethylthio-1,2,4-triazol-5-yl)propenoic acid” (Eur J Med Chem, 2009).

How the values were obtained:
T47D [1] = assay: Cytotoxicity against human T47D cells assessed as growth inhibition at 0.28 mM after 72 hrs by spectrophotometer using BrdU labeling; assay type: functional; details: read-out: GI
In short: (§1)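 Human breast carcinoma T47D cells were plated at 10⁴ cells per mL on microtiter plates. Each compound was added at three doses, given as mM equivalents of three mass concentrations. Plates were incubated for 24, 48 or 72 h. The read-out was percent growth inhibition (GI).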

A549 [2] = assay: Cytotoxicity against human A549 cells assessed as growth inhibition at 0.28 mM after 24 hrs by spectrophotometer using BrdU labeling; assay type: functional; details: A549, 24 h, read-out: GI
A549 [3] = assay: Cytotoxicity against human A549 cells assessed as growth inhibition at 0.14 mM after 48 hrs by spectrophotometer using BrdU labeling; assay type: functional; details: A549, 48 h, read-out: GI
T47D [4] = assay: Cytotoxicity against human T47D cells assessed as growth inhibition at 0.28 mM after 24 hrs by spectrophotometer using BrdU labeling; assay type: functional; details: read-out: GI; in short: as §1
A549 [5] = assay: Cytotoxicity against human A549 cells assessed as growth inhibition at 0.14 mM after 24 hrs by spectrophotometer using BrdU labeling; assay type: functional; details: A549, 24 h, read-out: GI
A549 [6] = assay: Cytotoxicity against human A549 cells assessed as growth inhibition at 0.14 mM after 72 hrs by spectrophotometer using BrdU labeling; assay type: functional; details: A549, 72 h, read-out: GI
T47D [7] = assay: Cytotoxicity against human T47D cells assessed as growth inhibition at 0.28 mM after 48 hrs by spectrophotometer using BrdU labeling; assay type: functional; details: read-out: GI; in short: as §1
A549 [8] = assay: Cytotoxicity against human A549 cells assessed as growth inhibition at 0.03 mM after 72 hrs by spectrophotometer using BrdU labeling; assay type: functional; details: A549, 72 h, read-out: GI
T47D [9] = assay: Cytotoxicity against human T47D cells assessed as growth inhibition at 0.14 mM after 72 hrs by spectrophotometer using BrdU labeling; assay type: functional; details: read-out: GI
[10] = Cytotoxicity against human HSF cells assessed as growth inhibition at 0.28 mM after 48 hrs by spectrophotometer using BrdU labeling; assay type: cell-based; details: read-out: GI
T47D [11] = assay: Cytotoxicity against human T47D cells assessed as growth inhibition at 0.03 mM after 24 hrs by spectrophotometer using BrdU labeling; assay type: functional; details: read-out: GI
[12] = Cytotoxicity against human HSF cells assessed as growth inhibition at 0.03 mM after 24 hrs by spectrophotometer using BrdU labeling; assay type: cell-based; details: read-out: GI
A549 [13] = assay: Cytotoxicity against human A549 cells assessed as growth inhibition at 0.03 mM after 48 hrs by spectrophotometer using BrdU labeling; assay type: functional; details: A549, 48 h, read-out: GI
T47D [14] = assay: Cytotoxicity against human T47D cells assessed as growth inhibition at 0.14 mM after 48 hrs by spectrophotometer using BrdU labeling; assay type: functional; details: read-out: GI
A549 [15] = assay: Cytotoxicity against human A549 cells assessed as growth inhibition at 0.28 mM after 72 hrs by spectrophotometer using BrdU labeling; assay type: functional; details: A549, 72 h, read-out: GI
T47D [16] = assay: Cytotoxicity against human T47D cells assessed as growth inhibition at 0.03 mM after 72 hrs by spectrophotometer using BrdU labeling; assay type: functional; details: read-out: GI
A549 [17] = assay: Cytotoxicity against human A549 cells assessed as growth inhibition at 0.28 mM after 48 hrs by spectrophotometer using BrdU labeling; assay type: functional; details: A549, 48 h, read-out: GI
[18] = Cytotoxicity against human HSF cells assessed as growth inhibition at 0.03 mM after 48 hrs by spectrophotometer using BrdU labeling; assay type: cell-based; details: read-out: GI
A549 [19] = assay: Cytotoxicity against human A549 cells assessed as growth inhibition at 0.03 mM after 24 hrs by spectrophotometer using BrdU labeling; assay type: functional; details: A549, 24 h, read-out: GI
[20] = Cytotoxicity against human HSF cells assessed as growth inhibition at 0.03 mM after 72 hrs by spectrophotometer using BrdU labeling; assay type: cell-based; details: read-out: GI
[21] = Cytotoxicity against human HSF cells assessed as growth inhibition at 0.28 mM after 24 hrs by spectrophotometer using BrdU labeling; assay type: cell-based; details: read-out: GI
[22] = Cytotoxicity against human HSF cells assessed as growth inhibition at 0.14 mM after 48 hrs by spectrophotometer using BrdU labeling; assay type: cell-based; details: read-out: GI
[23] = Cytotoxicity against human HSF cells assessed as growth inhibition at 0.28 mM after 72 hrs by spectrophotometer using BrdU labeling; assay type: cell-based; details: read-out: GI
T47D [24] = assay: Cytotoxicity against human T47D cells assessed as growth inhibition at 0.14 mM after 24 hrs by spectrophotometer using BrdU labeling; assay type: functional; details: read-out: GI
T47D [25] = assay: Cytotoxicity against human T47D cells assessed as growth inhibition at 0.03 mM after 48 hrs by spectrophotometer using BrdU labeling; assay type: functional; details: read-out: GI
[26] = Cytotoxicity against human HSF cells assessed as growth inhibition at 0.14 mM after 24 hrs by spectrophotometer using BrdU labeling; assay type: cell-based; details: read-out: GI
[27] = Cytotoxicity against human HSF cells assessed as growth inhibition at 0.14 mM after 72 hrs by spectrophotometer using BrdU labeling; assay type: cell-based; details: read-out: GI

Q: Which inhibition of growth at 280 µM (T47D [1]) does the source give for `CCSc1n[nH]c(/C=C\C(=O)Nc2ccc(Br)cc2)n1` here?
A: 25%

Q: What about the inhibition of growth at 280 µM (A549 [2]) of the same compound?
A: 50%

Q: What about the inhibition of growth at 140 µM (A549 [3]) of the same compound?
A: 50%

Q: What about the inhibition of growth at 280 µM (T47D [4]) of the same compound?
A: 5%

Q: And the inhibition of growth at 140 µM (A549 [5])?
A: 50%

Q: And the inhibition of growth at 140 µM (A549 [6])?
A: 50%

Q: And the inhibition of growth at 280 µM (T47D [7])?
A: 20%

Q: And the inhibition of growth at 30 µM (A549 [8])?
A: 0%

Q: What about the inhibition of growth at 140 µM (T47D [9]) of the same compound?
A: 25%

Q: And the inhibition at 48 h, 280 µM [10]?
A: 75%

Q: And the inhibition of growth at 30 µM (T47D [11])?
A: 0%

Q: And the inhibition at 24 h, 30 µM [12]?
A: 0%

Q: And the inhibition of growth at 30 µM (A549 [13])?
A: 25%

Q: What about the inhibition of growth at 140 µM (T47D [14]) of the same compound?
A: 10%

Q: What about the inhibition of growth at 280 µM (A549 [15]) of the same compound?
A: 75%

Q: What about the inhibition of growth at 30 µM (T47D [16]) of the same compound?
A: 0%

Q: What about the inhibition of growth at 280 µM (A549 [17]) of the same compound?
A: 50%

Q: What about the inhibition at 48 h, 30 µM [18] of the same compound?
A: 0%

Q: What about the inhibition of growth at 30 µM (A549 [19]) of the same compound?
A: 25%

Q: And the inhibition at 72 h, 30 µM [20]?
A: 0%

Q: And the inhibition at 24 h, 280 µM [21]?
A: 75%

Q: And the inhibition at 48 h, 140 µM [22]?
A: 75%

Q: What about the inhibition at 72 h, 280 µM [23] of the same compound?
A: 50%

Q: What about the inhibition of growth at 140 µM (T47D [24]) of the same compound?
A: 5%

Q: What about the inhibition of growth at 30 µM (T47D [25]) of the same compound?
A: 0%

Q: What about the inhibition at 24 h, 140 µM [26] of the same compound?
A: 75%

Q: What about the inhibition at 72 h, 140 µM [27] of the same compound?
A: 75%
